Shown are actives, neighbours in structure and some others; about 2.4% of the full set was active somewhere.
S1P4 agonist = activates the human S1P4 receptor. S1P4-expressing cell line, agonist reporter assay. activation, % at 4.98 µM. actives 0.35% (n = 220,000). O95977; in the data active = activation above about 11%;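 also: 0% = DMSO vehicle and 100% = reference agonist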
S1P4 antagonist = blocks the human S1P4 receptor. O95977. S1P4-expressing cells, antagonist mode, reporter read-out. inhibition, % at 4.98 µM. actives 0.26% (n = 220,000). AID 1510; in the data active = inhibition above about 29%;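 also: 0% = wells stimulated with agonist and 100% = vehicle wells without agonist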
NPY-Y2 antag = NPY-Y2 (human) receptor antagonism | inhibition, % at 2.7 µM | NPY-Y2 expressing cells, antagonist mode | P49146 | actives 0.99% (n = 140,000); in the data active = inhibition above about 17%;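 also: 0% = vehicle with agonist challenge and 100% = reference antagonist with challenge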
Target sequence (P49146 whole entry, looked up): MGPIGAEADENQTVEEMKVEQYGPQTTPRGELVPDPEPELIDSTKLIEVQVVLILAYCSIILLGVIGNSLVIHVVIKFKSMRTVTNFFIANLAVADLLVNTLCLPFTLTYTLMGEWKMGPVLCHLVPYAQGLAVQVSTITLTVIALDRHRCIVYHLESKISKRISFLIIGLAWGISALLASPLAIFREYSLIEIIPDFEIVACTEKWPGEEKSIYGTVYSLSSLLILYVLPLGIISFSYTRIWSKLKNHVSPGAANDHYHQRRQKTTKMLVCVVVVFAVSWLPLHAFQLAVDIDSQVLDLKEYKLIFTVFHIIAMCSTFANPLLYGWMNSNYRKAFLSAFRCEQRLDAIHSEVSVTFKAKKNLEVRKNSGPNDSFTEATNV
NPY1 pot ag = potentiators or agonists of human neuropeptide Y receptor Y1; P25929; NPY-Y1 expressing cells, potentiator/agonist activation; activation, % at 3.6 µM; actives 0.37% (n = 220,000); AID 1304; in the data active = activation above about 33%, passing the limit was not always enough;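 also: cells stimulated with NPY at EC10 then isoproterenol at EC100; 0% = low agonist plus stimulus and 100% = saturating agonist plus stimulus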
NPY-Y1 antag = NPY-Y1 (human) receptor antagonism; P25929; HEK293-CNG Y1 cells, membrane potential fluorescence; NPY at EC95, then isoproterenol; inhibition, % at 3.6 µM; actives 1% (n = 200,000);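 active = inhibition above the campaign mean inhibition of all tested compounds plus 3 SD, cut at about 20% in these data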;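 also: 0% = DMSO wells given NPY plus isoproterenol and 100% = isoproterenol alone without NPY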
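Test system: HEK293 cells co-expressing NPY Y1 receptor and cyclic-nucleotide gated channel; Also added: NPY (25 nM), isoproterenol (1 µM), Ro 20-1724 (25 µM); Compound dosing: one concentration, 3.6 µM, in 0.4% DMSO; Timing: dye 3 h, compound 60 min room temperature, stimulation 45 min; Technique: Membrane-potential fluorescent dye readout.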
NPY-Y2 PAM-ag = potentiates or activates human NPY-Y2 receptor; activation, % at 3.6 µM; actives 0.45% (n = 220,000); AID 1359; cells expressing NPY-Y2, potentiator/agonist read-out; in the data active = activation above about 27%;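 also: cells stimulated with NPY near EC25 plus isoproterenol at EC100; 0% = vehicle plus submaximal agonist and 100% = vehicle plus saturating agonist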
Starred values were filed as active, the others as inactive; / = no result given.

SMILES	S1P4 agonist	S1P4 antagonist	NPY-Y2 antag	NPY1 pot ag	NPY-Y1 antag	NPY-Y2 PAM-ag
Cc1ccc(C)c(N2CCN(c3nc4ccccc4c(=O)n3Cc3ccccc3)CC2)c1	1	5	28*	-31	30*	-6
CCOC(=O)N1CCN(CC(O)COc2ccccc2C(C)(C)C)CC1 (configuration not stated)	0	-2	2	71*	-12	72*
O=C(O)[C@H]1CCCC[C@H]1C(=O)Nc1ccc(Nc2ccccc2)cc1	1	4	-4	49*	-9	34*
CC(C)CCOC(=O)/C(=C/c1ccco1)NC(=O)/C=C/c1ccccc1	-2	2	18*	-47	21*	-19
CC(=O)c1sc(NC(=O)C=C(C)C)nc1C	0	-4	0	12	-1	19
CC1(C)CC(N(Cc2ccc(F)cc2)C(=O)c2ccc(F)cc2)CCO1 (configuration not stated)	2	0	/	8	/	-7
CCOC(=O)CSc1nc2ccccc2c(=O)n1CC(C)C	0	12	/	-24	20*	-28
O=C(c1cnccn1)N(Cc1cccs1)C1(C(=O)NC2CCCCC2)CCCCC1	2	-2	21*	-38	38*	-19
COc1ccc(C(=O)Nc2ccc(Cl)cc2C(=O)NCc2ccco2)cc1	3	-36	19*	-77	25*	-42
CC(C)(C)C1CCc2c(sc3nc(SCC(=O)O)nc(N)c23)C1 (configuration not stated)	1	-11	/	105*	/	101*
O=C(Nc1ccc(CN2CCCCC2)cc1)c1cccc(Br)c1	-3	-2	5	43*	2	56*
O=C1c2ccccc2C(=O)N1Nc1ccccc1	2	7	0	9	0	3
Cc1cc(NCCCn2ccnc2)n2nc(C)c(-c3ccccc3)c2n1	0	9	3	-8	-4	13
COc1ccc(-n2ccnc2SCC(=O)NCc2ccco2)c(OC)c1	0	15	/	-21	1	-14
CCCCn1c(=O)c(CCC(=O)OCC(=O)Nc2ccc(F)c(Cl)c2)nc2ccccc21	-1	-3	4	-3	1	-9
Cc1[nH]n2c(=O)cc(C(C)C)nc2c1-c1ccccc1	1	-1	5	-6	5	10
Cn1c(SCC(O)c2ccccc2)nnc1-c1ccc2ccccc2c1 (configuration not stated)	-1	13	/	-16	/	-6
CCCCN(CCCC)CC(O)CN(c1cc([N+](=O)[O-])ccc1OC)S(=O)(=O)c1ccccc1 (configuration not stated)	1	11	20*	-28	23*	-4
Cc1ccc2c(c1)C(c1ccc([N+](=O)[O-])cc1)=NNC(c1ccc(Br)cc1)=N2	0	-30	17*	-2	25*	8
Cc1ccc(CN2CC(C(=O)Nc3ccc(F)c([N+](=O)[O-])c3)CC2=O)cc1 (configuration not stated)	0	-20	/	81*	-10	70*
C(=C\c1ccccc1)/CSc1nnc(-c2cnccn2)n1Cc1ccco1	1	-8	22*	-17	17	-16
CCOCCCNc1nc(C)nc2c1nnn2Cc1c(F)cccc1Cl	-1	7	/	22	-2	6
CC(=O)N1CN(C2CCCC2)Cc2c1sc1c2CCCC1	-2	14	18*	-18	24*	-4
COCCCNC(NC(=O)c1ccc(Br)cc1)C(Cl)(Cl)Cl (configuration not stated)	2	2	1	59*	-9	66*
CCc1ccc(OCC(=O)NC(NC(=S)Nc2ccccc2C)C(Cl)(Cl)Cl)cc1 (configuration not stated)	-2	-4	19*	-1	21*	3
SMILES	S1P4 agonist	S1P4 antagonist	NPY-Y2 antag	NPY1 pot ag	NPY-Y1 antag	NPY-Y2 PAM-ag
O=C(NN1C(=O)c2ccccc2C1=O)c1ccccc1[N+](=O)[O-]	2	-7	/	-1	0	2
O=C(CCc1ccccc1)Nc1c(F)c(F)c(F)c(F)c1F	-3	7	16	-78	33*	-36
COP(=O)(CC(=O)c1ccccc1)CC(=O)c1ccccc1	-1	9	/	11	0	-7
COc1nc(OC)nc(Oc2ccc(Cl)cc2[N+](=O)[O-])n1	3	3	-1	9	0	11
Nc1c2c(nc3sc4c(c13)CCCC4)-c1ccccc1CC2	1	0	/	-6	/	0
CC(Sc1nnc(-c2ccc(Cl)cc2Cl)n1Cc1ccccc1)C(=O)Nc1nccs1 (configuration not stated)	-1	-1	29*	10	26*	-1
CC1CN(Cc2nnc(-c3ccccc3)o2)CC(C)O1 (configuration not stated)	2	-6	/	13	-7	-8
CN1C[C@@H]2C[C@@H](C3=Cc4cc(Cl)ccc4OC3)N3CCC[C@@]23C1=O	1	-15	/	6	1	5
CCCCN(CC)C(=O)c1ccc(Cl)cc1	2	-5	/	10	4	-4
CCOc1cccc2sc(NN)nc12	0	8	/	38*	-9	32
CCOC(=O)c1cc2c(=O)n3ccccc3nc2n(C(C)C)c1=NC(=O)c1ccco1	5	-14	/	21	-1	14
COc1ccc(C(=O)NC2CCN(C(=O)Nc3ccccc3Cl)CC2)cc1	0	-13	/	-3	2	-20
Cc1ccc2nc(N3C(=O)C(O)=C(C(=O)c4ccco4)C3c3cccs3)sc2c1 (configuration not stated)	2	-12	19*	-32	37*	-20
CCCCn1c(=N)n(CC(O)COc2cccc(C)c2)c2ccccc21 (configuration not stated)	-1	9	54*	-26	31*	-22
O=C(Nc1nccs1)c1cccc(S(=O)(=O)N2CCOCC2)c1	1	6	3	1	-4	-4
COc1cc2c(cc1OC)-c1cc(Nc3ccccc3)nc(=O)n1CC2	1	11	/	-22	/	-53
CCOC(=O)C(NCCc1ccccc1)(NC(=O)CC)C(F)(F)F (configuration not stated)	1	-11	1	-13	4	11
CC(C)C(NC(=O)c1ccc(C(C)(C)C)cc1)C(=O)Nc1cccc(S(N)(=O)=O)c1 (configuration not stated)	1	-15	/	43*	-6	37*
Cc1cccc(-n2c(C)cc(C)c(C#N)c2=O)c1	1	-17	/	9	0	9
Cc1c(Nc2nc(-c3ccccc3)cs2)c(=O)n(-c2ccccc2)n1C	-1	-7	1	59*	-1	78*
O=C(CN(c1ccc(Cl)c(C(F)(F)F)c1)S(=O)(=O)c1ccccc1)N/N=C/c1cccc2c1OCCO2	2	-11	-1	36	-2	10

Source: PubChem (The Scripps Research Institute Molecular Screening Center)
